Source: PubChem (The Scripps Research Institute Molecular Screening Center)
CHRM5 agonist – CHRM5 agonism in calcium assay; P08912; 360,000 compounds, 0.19% hits; AID 624037; CHO-K1 hM5 cells, Fluo-8 calcium fluorescence; 0% DMSO wells, 100% maximal acetylcholine response; activation, % at 3 µM;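 active means activation above the run's mean over test compounds plus 3 SD, cut at about 23% in these data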;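 further: signal is peak over basal fluorescence ratio across the kinetic read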
Target sequence (P08912 whole entry, looked up): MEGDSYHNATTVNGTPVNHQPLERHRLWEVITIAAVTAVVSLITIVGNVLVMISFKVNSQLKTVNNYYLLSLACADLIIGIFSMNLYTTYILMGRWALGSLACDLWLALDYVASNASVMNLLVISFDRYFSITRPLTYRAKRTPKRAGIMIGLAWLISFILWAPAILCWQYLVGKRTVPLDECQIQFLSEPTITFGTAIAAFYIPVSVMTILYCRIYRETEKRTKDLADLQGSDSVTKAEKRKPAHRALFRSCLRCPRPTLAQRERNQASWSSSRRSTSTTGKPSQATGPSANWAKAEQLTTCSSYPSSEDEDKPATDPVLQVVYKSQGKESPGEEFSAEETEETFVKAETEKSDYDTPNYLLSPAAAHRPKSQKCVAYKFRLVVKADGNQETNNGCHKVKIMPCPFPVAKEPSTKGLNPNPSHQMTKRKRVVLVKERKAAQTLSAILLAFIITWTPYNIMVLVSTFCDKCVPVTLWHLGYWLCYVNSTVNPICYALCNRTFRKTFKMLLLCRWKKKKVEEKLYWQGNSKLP
CHRM5 antagonist – CHRM5 antagonism in calcium assay. CHO-hM5 cells, Fluo-8 calcium fluorescence, ACh EC80. inhibition, % at 3 µM. 360,000 compounds, 0.59% hits. AID 624040;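 active means inhibition above a per-plate cutoff, the mean of that plate's test compounds plus 3 SD, cut at about 27% in these data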
M1 ag – human M1 muscarinic receptor agonism. CHO-K1 hM1, Fluo-8 calcium fluorescence, agonist mode; 0% DMSO, 100% acetylcholine EC100. AID 588814. activation, % at 3 µM. 360,000 compounds, 0.33% hits;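 active means activation above the run's mean compound activation plus 3 SD, cut at about 16% in these data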;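 further: peak over basal fluorescence ratio within a 140 s kinetic read after compound addition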
CHRM1 antagonist – antagonists of human M1 muscarinic receptor; P11229; CHO-K1 hM1, Fluo-8 calcium fluorescence, ACh EC80 antagonist; inhibition, % at 3 µM; 360,000 compounds, 1.3% hits;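 active means percent inhibition above its own plate's cutoff, namely the mean of that plate's compound wells plus 3 SD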;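 further: peak over basal fluorescence ratio during 140 s after agonist addition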
CHRM1 PAM – human CHRM1 positive allosteric modulation; activation, % at 3 µM; P11229; AID 588819; 360,000 compounds, 0.088% hits; CHO-K1 hM1, Fluo-8 calcium fluorescence, ACh EC20; 0% = ACh EC20, 100% = maximal ACh; in the data active means activation above about 19%, passing the limit was not always enough
M5 PAM – potentiates acetylcholine response at human M5 receptor | 360,000 compounds, 0.3% hits | CHO-K1 hM5, Fluo-8 calcium, ACh EC20 PAM; 0% = ACh EC20, 100% = ACh EC100 | P08912 | activation, % at 3 µM;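 active means activation above the run cutoff, the mean activation of all test compounds plus 3 SD, cut at about 18% in these data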
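Assay system: CHO-K1 hM5 cells / Incubation: Fluo-8 loading 80 min at 37 °C plus 30 min room temperature / Technique: Fluo-8 calcium dye fluorescence, kinetic read / Repeats: single replicate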
Large screens that a line does not name were inactive. Compounds with a hit are over-represented: about 2% of the library has one in this group of screens.

O=C(CN1CCCC1c1ccc2c(c1)OCCO2)NC(=O)Nc1ccccc1 (stereo not given)	none
CCN(CC1CCCN(CCc2cccc(F)c2)C1)C(=O)c1cc(C)oc1C (stereo not given)	CHRM1 antagonist 43
O=C(Nc1ccc(F)c(Cl)c1)c1ccc2nc([C@@H]3O[C@H](CO)[C@H](O)[C@H](O)[C@H]3O)[nH]c2c1	none
COc1ccc(/C=C/C(=O)NC(=S)NNC(=O)c2cccs2)cc1	M1 ag 21
O=C(c1ccc(N2CCCCC2)c([N+](=O)[O-])c1)N1CCN(S(=O)(=O)c2ccccc2)CC1	none
CCOC(=O)Cc1csc(NC(=O)c2sc3nc4ccc(C)cc4cc3c2N)n1	CHRM1 PAM 34
COc1ccc(CCNC(=O)CCCN2C(=O)c3ccccc3C2=O)cc1	none
O=C(c1cc(COc2cccc3cnccc23)on1)N1CCCC(CCCO)C1 (stereo not given)	CHRM1 antagonist 48
C=C1SC(Nc2c(C)cc(C)cc2C)=NC12CCCCC2	CHRM1 antagonist 68
Cc1csc2ncnc(N3CCN(C(=S)Nc4ccc(C(F)(F)F)cc4)CC3)c12	CHRM1 antagonist 42.9
CCc1ccccc1NC(=O)N1C2CCCC1CC(NC(=O)C(C)(C)C)C2 (stereo not given)	CHRM1 antagonist 48
OCCCCNCc1ccc(OCc2ccccc2Cl)cc1	CHRM1 antagonist 44
CCc1nc2ccc(C(=O)Nc3ccc(OC)c(OC)c3)cn2c1N(C)Cc1nccs1	none
CCOC(=O)C1=C(CS(=O)(=O)c2ccc(C)cc2)NC(=O)NC1c1ccc(O)c(OC)c1 (stereo not given)	M5 PAM 20
COc1cc(C(O)c2nc(-c3cccc(F)c3)cs2)ccc1F (stereo not given)	none
O=C1Nc2ccc(Br)cc2/C1=N\N=C\C1=C(N2CCOCC2)C(=C/c2ccccc2)/CC1	none
Cc1cc(F)ccc1C(O)c1ncc(-c2ccc(Oc3ccccc3)cc2)[nH]1 (stereo not given)	none
O=C(Nc1ccccc1O)c1ccc2c(c1)C(=O)N(c1ccccc1)C2=O	none
CN1C[C@@H]2C(c3ccc(Cl)nc3)C3(c4ccc(C#N)cc4)CC2(C3)[C@H]1c1ccccc1 (stereo not given in full)	CHRM1 antagonist 55
c1ccc(CNc2nc(NCc3ccccc3)c3sccc3n2)cc1	CHRM5 agonist 32, CHRM5 antagonist 44, M1 ag 32, CHRM1 antagonist 56
C=CCC(NC(=O)c1ccc(C#N)cc1)C(=O)NCCC (stereo not given)	M5 PAM 19
O=C(CSc1nc(N2CCOCC2)nc(N2CCOCC2)n1)Nc1ccc([N+](=O)[O-])cc1	M5 PAM 22
C[C@H](NC(=O)C1CCN(S(=O)(=O)c2ccccc2)CC1)C(=O)NCc1cccnc1	none
O=C(NCc1cc(C(F)(F)F)ccc1Cl)c1cccc2c1C(=O)c1ccc(N3CCC(N4CCCCC4)CC3)cc1S2(=O)=O	CHRM1 antagonist 32
Nc1ccccc1C(=O)NN=Cc1cccnc1	none
Cc1csc2ncnc(NNC(=O)c3ccc(Cl)cc3)c12	CHRM1 antagonist 43
CCOC(=O)N(C)c1c(CC)nc2c(OCc3ccc(F)c(F)c3)cccn12	none
C#Cc1cccc(Nc2nc(NCc3ccccc3OC)nc3ccsc23)c1	CHRM5 antagonist 36, CHRM1 antagonist 35
CCCCc1ccc(NC(=O)CSc2nc(=O)n(CCN(CC)CC)c3c2CCC3)cc1	CHRM1 antagonist 36
CC(=O)Nc1ccc(/C=N/N2C(=O)NC(C)(c3ccc(OC(F)F)cc3)C2=O)cc1 (stereo not given)	M1 ag 27
O=C(NNc1ncnc2sccc12)c1ccc(Cl)cc1	none
CCCn1c(SCC(=O)Nc2cccc(F)c2)nc(O)cc1=O	CHRM5 antagonist 34
CN(C)CCN1CCN(C(c2cc3ccccc3o2)c2nnnn2C(C)(C)C)CC1 (stereo not given)	none (no result: M1 ag, CHRM1 antagonist, CHRM1 PAM)
COc1ccc(CNCCC(c2ccc(OC(C)C)cc2)C(C)C)cc1OC (stereo not given)	none
C=CCC(O)(CCN1CCCCC1)c1ccccc1 (stereo not given)	CHRM5 antagonist 46, CHRM1 antagonist 98
COCCN1CCC(CNCc2c(C(=O)N3CCCCC3)nc3c(C)cccn23)C1 (stereo not given)	M5 PAM 23
COc1ccc(/C=C2/SC(=O)N(CC(=O)NCCC(C)C)C2=O)cc1OC	none
O=C(CCCc1ccccc1)c1ccccc1	none
CCN(CCCNC(=O)C1CCCN(S(=O)(=O)CC)C1)c1cccc(C)c1 (stereo not given)	none
CCn1c(Cc2ccccc2)n[nH]c1=S	none
Cc1ccccc1CN1C(=O)Nc2ccccc2C(=O)N1C(C)(C)C	M5 PAM 50
COc1ccc(Cl)cc1C(=O)NNC(=S)NC(=O)c1cc(-c2ccc(Cl)cc2)nc2ccccc12	none
Cc1cccc(C)c1NC(=O)NC1(C(=O)N2CCCCC2)CCCCC1	none
CC1=C(C(=O)N2CCCCCC2)CC(CC(=O)NCCCN(C)C)C(=O)N1Cc1ccc(C(C)(C)C)cc1 (stereo not given)	none (no result: M1 ag, CHRM1 antagonist, CHRM1 PAM)
COC(=O)CCC(=O)OC1(C)C(=O)C=C2C=C(C3CC3)N(c3ccccc3)C=C2C1=O (stereo not given)	CHRM1 antagonist 28
CCC(O)c1cnc(OCc2ccccc2)nc1OCc1ccccc1 (stereo not given)	none
CCN(c1ccccc1)S(=O)(=O)c1ccc2c(c1)CC(C)N2C(=O)C1CC1 (stereo not given)	CHRM5 antagonist 27
CCOc1ccc2oc(C(=O)NCC3CCCO3)c(C)c2c1 (stereo not given)	CHRM1 antagonist 25
COc1c(F)c(F)c(C(=O)Nc2ccccc2N2CCN(C(=O)C(C)C)CC2)c(F)c1F	M5 PAM 31
Cc1ccccc1Cn1c(C)nc2ccccc21	CHRM1 antagonist 39.1
NC(Cc1ccc(Cl)cc1)c1csc(Nc2cc(NCCCO)ncn2)n1 (stereo not given)	none
NC(=O)c1ccc(N2CCN(S(=O)(=O)c3ccccc3)CC2)c([N+](=O)[O-])c1	CHRM5 antagonist 29
COc1ccc(C(=O)c2cn(-c3cccc(Br)c3)nc2C(C)=O)cc1	none
CC(=O)NC(c1cccc(F)c1)c1nc(-c2ccc3ccccc3c2)cs1 (stereo not given)	none
CCc1nc2ccc(C(=O)NCc3cccs3)cn2c1N(CC)CCOC	none
CC(=O)Nc1cccc(C(=O)/C=C/c2ccc(N(C)C)cc2)c1	CHRM5 agonist 74, CHRM5 antagonist 34, M1 ag 113, CHRM1 antagonist 55
